Reference: ChEMBL document CHEMBL5724801, “EUbOPEN Chemogenomics Library - Multiplex” (2024)
Several values for one entry are separate records, joined by “and”; a condition that tells them apart may be missing. Equal entries are not always repeated.

Legend:
HEK-293T = assay: Multiplex assay against HEK293T; type: toxicity, cell-based; settings: human
How it was run: (§1)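 Live cells were stained at seeding with Hoechst33342, BioTracker Green Microtubule Cytoskeleton Dye, MitoTracker Red and Annexin V Alexa Fluor 680. Following compound addition, they were imaged on a CQ1 microscope at 37°C and 5% CO2 and gated by CellPathfinder machine learning into Hoechst high-intensity objects or normal cells, with normal cells split into healthy, pyknosed or fragmented nuclei and pyknosed cells into mitotic or apoptotic. Tubulin, mitochondrial-mass and membrane-permeability phenotypes are per cents of healthy-nucleus cells.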

U2OS = assay: Multiplex assay against U2OS; type: toxicity, cell-based; settings: human; how it was run: as §1
[1] = 12 h, 1 µM, compound concentration 1 uM
[2] = 12 h, 10 µM, compound concentration 10 uM
[3] = 24 h, 1 µM, compound concentration 1 uM
[4] = 24 h, 10 µM, compound concentration 10 uM
[5] = 48 h, 1 µM, compound concentration 1 uM
[6] = 48 h, 10 µM, compound concentration 10 uM

## c1ccc2nc(N3CCNCC3)ccc2c1 [QUIPAZINE]
HEK-293T; [1]
  Population Apoptotic (%): 6.35% and 5.69%
  Population Fragmented Nuclei (%): 1.8% and 5.66%
  Population Healthy Nuclei (%): 49.61% and 16.98%
  Population Hoechst High Intensity Objects (%): 0%
  Population Membrane Permeable-Phenotype (%): 0.52% and 0%
  Population Mitochondria Different-Phenotype (%): 33.16% and 11.11%
  Population Mitotic Cells (%): 93.65% and 94.31%
  Population Normal (%): 100%
  Population Pyknosed Nuclei (%): 48.59% and 77.36%
  Total Cell Count: 389 and 159
HEK-293T; [2]
  Population Apoptotic (%): 10.22% and 12.62%
  Population Fragmented Nuclei (%): 1.36% and 2.36%
  Population Hoechst High Intensity Objects (%): 0.68% and 0%
  Population Membrane Permeable-Phenotype (%): 0.65% and 4.76%
  Population Mitochondria Different-Phenotype (%): 23.53% and 19.05%
  Population Mitotic Cells (%): 89.78% and 87.38%
  Population Normal (%): 99.32% and 100%
  Population Pyknosed Nuclei (%): 46.6% and 81.1%
  Total Cell Count: 296 and 127
HEK-293T; [3]
  Population Apoptotic (%): 10.39% and 10%
  Population Fragmented Nuclei (%): 1.31% and 1.74%
  Population Healthy Nuclei (%): 73.44% and 34.3%
  Population Hoechst High Intensity Objects (%): 0%
  Population Membrane Permeable-Phenotype (%): 2.9% and 0%
  Population Mitochondria Different-Phenotype (%): 14.29% and 11.86%
  Population Mitotic Cells (%): 89.61% and 90%
  Population Normal (%): 100%
  Population Pyknosed Nuclei (%): 25.25% and 63.95%
  Population Tubulin-Different-Phenotype (%): 16.29% and 6.78%
HEK-293T; [4]
  Population Apoptotic (%): 18.49% and 17.05%
  Population Fragmented Nuclei (%): 1.63% and 1.53%
  Population Healthy Nuclei (%): 74.08% and 31.3%
  Population Hoechst High Intensity Objects (%): 0.41% and 0%
  Population Membrane Permeable-Phenotype (%): 1.1% and 0%
  Population Mitochondria Different-Phenotype (%): 15.98% and 14.63%
  Population Mitotic Cells (%): 81.51% and 82.95%
  Population Normal (%): 99.59% and 100%
  Population Pyknosed Nuclei (%): 24.29% and 67.18%
  Population Tubulin-Different-Phenotype (%): 15.98% and 9.76%
HEK-293T; [5]
  Population Fragmented Nuclei (%): 2.36% and 0.5%
  Population Healthy Nuclei (%): 83.55% and 65%
  Population Hoechst High Intensity Objects (%): 0.15% and 0%
  Population Membrane Permeable-Phenotype (%): 6.88% and 1.54%
  Population Mitochondria Different-Phenotype (%): 14.83% and 16.15%
  Population Mitotic Cells (%): 95.81% and 81.16%
  Population Normal (%): 99.85% and 100%
  Population Pyknosed Nuclei (%): 14.09% and 34.5%
HEK-293T; [6]
  Population Apoptotic (%): 13.64% and 6.25%
  Population Fragmented Nuclei (%): 3.18% and 1.42%
  Population Healthy Nuclei (%): 86.82% and 64.54%
  Population Hoechst High Intensity Objects (%): 0%
  Population Membrane Permeable-Phenotype (%): 5.34% and 3.3%
  Population Mitochondria Different-Phenotype (%): 17.59% and 12.09%
  Population Mitotic Cells (%): 86.36% and 93.75%
  Population Normal (%): 100%
U2OS; [1]
  Population Apoptotic (%): 38.46% and 42.86%
  Population Fragmented Nuclei (%): 2.12% and 3.18%
  Population Healthy Nuclei (%): 85.61% and 83.44%
  Population Hoechst High Intensity Objects (%): 0%
  Population Membrane Permeable-Phenotype (%): 0.28% and 1.53%
  Population Mitotic Cells (%): 61.54% and 57.14%
  Population Normal (%): 100%
  Population Pyknosed Nuclei (%): 12.26% and 13.38%
  Population Tubulin-Different-Phenotype (%): 0.28% and 0%
  Total Cell Count: 424 and 157
U2OS; [2]
  Population Apoptotic (%): 41.67% and 21.05%
  Population Fragmented Nuclei (%): 2.14% and 2.94%
  Population Healthy Nuclei (%): 88.24% and 85.88%
  Population Hoechst High Intensity Objects (%): 0%
  Population Membrane Permeable-Phenotype (%): 2.12% and 2.05%
  Population Mitochondria Different-Phenotype (%): 0.61% and 9.59%
  Population Mitotic Cells (%): 58.33% and 78.95%
  Population Normal (%): 100%
  Population Pyknosed Nuclei (%): 9.63% and 11.18%
  Population Tubulin-Different-Phenotype (%): 1.21% and 0%
  Total Cell Count: 374 and 170
U2OS; [3]
  Population Apoptotic (%): 52.86% and 39.13%
  Population Fragmented Nuclei (%): 0.69% and 1.94%
  Population Healthy Nuclei (%): 87.26% and 86.89%
  Population Hoechst High Intensity Objects (%): 0.17% and 0%
  Population Membrane Permeable-Phenotype (%): 0.79% and 3.91%
  Population Mitochondria Different-Phenotype (%): 0.39% and 6.7%
  Population Mitotic Cells (%): 47.14% and 60.87%
  Population Normal (%): 99.83% and 100%
  Population Pyknosed Nuclei (%): 12.05% and 11.17%
  Population Tubulin-Different-Phenotype (%): 1.38% and 0%
  Total Cell Count: 582 and 206
U2OS; [4]
  Population Apoptotic (%): 40.82% and 48%
  Population Fragmented Nuclei (%): 0.76% and 0%
  Population Healthy Nuclei (%): 89.87% and 89.41%
